Assay results of several laboratories.
Compare with care: the assays were run in different laboratories.
Cell line: A549
Read-out: cell growth or viability

CCCCn1cnc2ccc(-c3ccc(NC(=O)Nc4ccc(Cl)cc4)nc3)cc2c1=O
IC50 (CCK-8; 72 h): > 10 µM

O=C(C=Cc1cccs1)c1ccc(OCCOc2ccc(C(=O)C=Cc3cccs3)cc2)cc1
IC50 (MTT; 48 h): 42 µM

OC1CCN(c2ccc(/C=N/NC(=S)Nc3ccc(Cl)cc3)cc2)CC1
IC50 (MTT; 24 h): 2.92 µM

COc1cccc2c1C(=O)c1c(O)c3c(c(O)c1C2=O)C[C@@](O)(C(=O)CO)C[C@@H]3O[C@H]1C[C@H](N)[C@H](O)[C@H](C)O1
IC50 (96 h): 0.236 µM

COc1cccc(CNc2ccc(C(=O)O)cc2)c1OC
IC50 (resazurin; 72 h): > 100 µM

O=C(Nc1ccc(-c2ccc3ncn(Cc4ccccc4)c(=O)c3c2)cn1)C1CC1
IC50 (CCK-8; 72 h): > 10 µM

C#Cc1cccc(Nc2ncnc3cc(OCCOC)c(OCCOC)cc23)c1
IC50 (MTT; 48 h): 17.3 µM

COc1ccc(C(=O)Nc2nc3cc(-c4ccc5ncn(Cc6ccccc6)c(=O)c5c4)ccc3s2)cc1
IC50 (MTT; 72 h): > 20 µM

NNc1nc2ccc(Br)cc2c(=O)n1-c1ccc(Cl)cc1
IC50 (MTT; 48 h): 79.2 µM

C/C(=N\C(=O)/N=C(\C)c1c(O)c2ccccc2oc1=O)c1c(O)c2ccccc2oc1=O
IC50 (MTT; 48 h): 19.7 µM

COC(=O)c1cc(C(C)=NNc2nc(-c3cccc4cc[nH]c34)cs2)ccc1O
IC50 (MTT; 96 h): 92.3 µM

C/C(=N\C(=N)/N=C(\C)c1c(O)c2ccccc2oc1=O)c1c(O)c2ccccc2oc1=O
IC50 (MTT; 48 h): 66 µM

NS(=O)(=O)c1ccc(-n2nc(C(=O)NN=Cc3ccc(O)cc3)cc2-c2ccccc2)cc1
IC50 (fluorescence; 48 h): 7.9 µM

OC1CCN(c2ccc(/C=N/NC(=S)Nc3ccc(F)cc3)cc2)CC1
IC50 (MTT; 24 h): 2.81 µM

CCCC(C)C(=O)Nc1ccc(-c2ccc3ncn(CCC)c(=O)c3c2)cn1 (stereo not drawn)
IC50 (CCK-8; 72 h): 9.85 µM

NS(=O)(=O)c1ccc(-n2nc(C(=O)NN3C(=O)c4ccccc4C3=O)cc2-c2ccccc2)cc1
IC50 (fluorescence; 48 h): 33.5 µM

CN(C)CCn1cnc2ccc(-c3ccc4sc(NC(=O)Nc5ccc(F)cc5)nc4c3)cc2c1=O
IC50 (MTT; 72 h): 0.98 µM

CCCNC(=S)N/N=C/c1cccc2cc3ccccc3nc12
IC50 (MTT; 48 h): > 50 µM

CC(C)Cc1ccc([C@H](C)C(=O)O)cc1
IC50 (SRB; 72 h): 349 µM

O=C(C=Cc1cccs1)c1ccc(OCCCOc2ccc(C(=O)C=Cc3cccs3)cc2)cc1
IC50 (MTT; 48 h): 115 µM

CCCn1cnc2ccc(-c3ccc(N4CCCCCCC4=O)nc3)cc2c1=O
IC50 (CCK-8; 72 h): > 10 µM

COc1cccc(NC(=O)Cn2cc(COc3ncnc4[nH]cnc34)nn2)c1
IC50 (MTT): 30.2 µM

N=C(N)c1ccc(OCCCCCOc2ccc(C(=N)N)cc2)cc1
IC50 (ATP luminescence; 72 h): 12.8 µM

O=C(O)c1ccc(NCc2ccc(Br)cc2)cc1
IC50 (resazurin; 72 h): > 100 µM

CCCn1cnc2ccc(-c3ccc(NC(=O)CC4CCC4)nc3)cc2c1=O
IC50 (CCK-8; 72 h): > 10 µM

CC(=O)O[C@H]1C(=O)[C@@]2(C)[C@H]([C@H](OC(=O)c3ccccc3)[C@]3(O)C[C@H](OC(=O)[C@H](O)[C@@H](NC(=O)c4ccccc4)c4ccccc4)C(C)=C1C3(C)C)[C@]1(OC(C)=O)CO[C@@H]1C[C@@H]2O
IC50 (MTT; 72 h): 0.64 µM

NNc1nc2c(Cl)cc(Cl)cc2c(=O)n1-c1ccc(Cl)cc1
IC50 (MTT; 48 h): 25.9 µM

CCCn1cnc2ccc(-c3ccc4sc(NC(=O)Nc5ccc(F)cc5)nc4c3)cc2c1=O
IC50 (MTT; 72 h): 0.44 µM

Cc1sc2c(c1C)C(c1ccc(Cl)cc1)=N[C@@H](CC(=O)NCCCCNC(=O)COc1cccc3c1C(=O)N(C1CCC(=O)NC1=O)C3=O)c1nnc(C)n1-2 (stereo partly drawn)
IC50 (CCK-8; 72 h): > 10 µM

C/C(=N\CCNCC/N=C(\C)c1c(O)c2ccccc2oc1=O)c1c(O)c2ccccc2oc1=O
IC50 (MTT; 48 h): 8.75 µM

CC1CCC(C(C)C)C(OC2=C(Cl)C(=O)c3ccccc3C2=O)C1 (stereo not drawn)
IC50 (MTT; 24 h): > 50 µg/mL

O=C(O)c1ccc(NCc2ccc([N+](=O)[O-])cc2)cc1
IC50 (resazurin; 72 h): > 100 µM

CCCCn1cnc2ccc(-c3ccc(NC(=O)C4CCCC4)nc3)cc2c1=O
IC50 (CCK-8; 72 h): 4.58 µM

Cc1cc(NS(=O)(=O)c2ccc(NC(=O)/C(C#N)=C/c3ccc(N4CCCCC4)cc3)cc2)no1
IC50 (MTT; 48 h): 36.4 µM

CC(=O)Nc1nc2cc(-c3ccc4ncn(Cc5ccccc5)c(=O)c4c3)ccc2s1
IC50 (MTT; 72 h): > 20 µM

CCCCC(=O)Nc1cc(C)c(-c2ccc3ncn(CCC)c(=O)c3c2)cn1
IC50 (CCK-8; 72 h): > 10 µM

CC(C)[C@@H]1NC(=O)[C@@H](CCCNC(=N)N)NC(=O)[C@H]([C@@H](C)O)NC(=O)[C@@H](CCCN)NC(=O)[C@H](Cc2ccccc2)NC(=O)[C@@H](Cc2ccccc2)NC1=O
IC50 (ATP luminescence; 72 h): > 100 µM

CC1=CC(=O)C(C(C)C)=CC1=O
IC50 (SRB; 48 h): 11.1 µM

CC(C)c1ccc(/C=C2\N=C(SCC(=O)O)N(c3ccccc3)C2=O)cc1
IC50 (MTT): 57.4 µg/mL

CCCn1cnc2ccc(-c3ccc(NC(=O)CC4CC4)nc3)cc2c1=O
IC50 (CCK-8; 72 h): 2.65 µM

Cc1cc(NS(=O)(=O)c2ccc(NC(=O)/C(C#N)=C/c3ccc(N4CCCC4)cc3)cc2)no1
IC50 (MTT; 48 h): 180 µM

O=C(NO)Nc1nc2c(Cl)cc(Cl)cc2c(=O)n1-c1ccc(Cl)cc1
IC50 (MTT; 48 h): > 200 µM

OC1CCN(c2ccc(/C=N/NC(=S)Nc3ccc(Br)cc3)cc2)CC1
IC50 (MTT; 24 h): 1.85 µM

O=C(O)c1ccc(NCc2cccc(C(F)(F)F)c2)cc1
IC50 (resazurin; 72 h): > 100 µM

COc1ccc(NC(=O)Nc2nc3cc(-c4ccc5ncn(CCN6CCOCC6)c(=O)c5c4)ccc3s2)cc1
IC50 (MTT; 72 h): 1.4 µM

C[C@@H]1C[C@H]2[C@@H]3CCC4=CC(=O)C=C[C@]4(C)[C@@]3(F)[C@@H](O)C[C@]2(C)[C@@]1(O)C(=O)CO
IC50 (MTT; 48 h): 348 µM

COc1ccc(NC(=O)Nc2nc3cc(-c4ccc5ncn(Cc6ccccc6)c(=O)c5c4)ccc3s2)cc1
IC50 (MTT; 72 h): 2.75 µM

Cc1ccc(NNc2nc3ccc(Br)cc3c(=O)n2-c2ccccc2)cc1
IC50 (MTT; 48 h): 17.4 µM

O=C(N[C@@H](CSCc1ccccc1)C(=O)NO)c1ccccc1
IC50 (MTT; 48 h): 201 µM

O=C(NCc1ccccc1)Nc1nc2cc(-c3ccc4ncn(Cc5ccccc5)c(=O)c4c3)ccc2s1
IC50 (MTT; 72 h): 3.13 µM

S=C(N/N=C/c1cccc2cc3ccccc3nc12)Nc1ccccc1
IC50 (MTT; 48 h): > 50 µM
